Laboratory results reported in ChEMBL document CHEMBL1121569, “Analogues of chloramphenicol: circular dichroism spectra, inhibition of ribosomal peptidyltransferase, and possible mechanism of action” (J Med Chem, 1980).

Columns and labels:
[1] = system: Escherichia coli; test: Evaluated for percent inhibition against N-acetyl-L-[14C] phenylalanylpuromycin formation at 8e-4M; format: functional
Summary of the method: (§1)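 Cell-free puromycin reaction with E. coli MRE-600 70S ribosomes (NH4Cl-washed, 4.0 A260 units) in 0.1 mL containing 0.05 M Tris-HCl pH 7.4, 0.1 M NH4Cl, 0.01 M MgCl2, 10 μg poly(U), 0.20 A260 unit N-Ac-[14C]Phe-tRNA, puromycin and inhibitor. Incubated at 37 °C for 30 min. Product extracted into ethyl acetate and counted by scintillation. Single-point inhibition was read at 8×10^-4 M.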

[2] = Dissociation constant (pKa); format: physicochemical
[3] = system: Escherichia coli; test: Generation rate constant […] obtained from the inhibition of growth of Escherichia coli cells; format: organism-based
[4] = system: Escherichia coli; test: Evaluated for the concentration required for a 50% inhibition of N-acetyl-L-[14C] phenylalanylpuromycin formation; format: functional; summary of the method: as §1
[5] = Evaluated for the inhibition constant determined from the Dixon and slope vs. inhibitor concentration plots; format: functional, Escherichia coli
Summary of the method: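 Ki values came from the E. coli MRE-600 70S ribosome puromycin reaction, using poly(U), N-Ac-[14C]Phe-tRNA and puromycin in Tris-HCl pH 7.4 with NH4Cl and MgCl2, at 37 °C for 30 min. Inhibitor concentration was varied. Ethyl acetate-extracted product was counted by scintillation. Ki was derived from Dixon plots built by linear regression and from slope versus inhibitor concentration plots.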

Row | Structure (SMILES) | inhibition [1] | pKa [2] | Log k [3] | ID50 [4] | Ki [5]
1 | O=[N+]([O-])c1ccc(C(O)C(CO)NP(=O)(O)CCl)cc1 (configuration not stated) | 10% | 1.4 | – | – | –
2 | O=C(NC(CO)C(O)c1ccc([N+](=O)[O-])cc1)c1ccco1 (configuration not stated) | 10% | 3.12 | – | – | –
3 | N#CCC(=O)NC(CO)C(O)c1ccc([N+](=O)[O-])cc1 (configuration not stated) | – | 2.43 | 0.14 | 350 µM | 1.7 µM
4 | [N-]=[N+]=NCC(=O)NC(CO)C(O)c1ccc([N+](=O)[O-])cc1 (configuration not stated) | 60% | 3.03 | – | – | 22 µM
5 | O=C(NC(CO)C(O)c1ccc([N+](=O)[O-])cc1)C1CC1 (configuration not stated) | 20% | 4.83 | – | – | –
6 | O=C(N[C@H](CO)[C@H](O)c1ccc([N+](=O)[O-])cc1)C(Cl)Cl [CHLORAMPHENICOL] | – | 1.29 | – | 30 µM | 1.6 µM
7 | CCCC(=O)NC(CO)C(O)c1ccc([N+](=O)[O-])cc1 (configuration not stated) | 34% | 4.82 | 0.71 | – | –
8 | CS(=O)(=O)NC(CO)C(O)c1ccc([N+](=O)[O-])cc1 (configuration not stated) | – | -0.6 | – | 200 µM | 1.1 µM
9 | O=CNC(CO)C(O)c1ccc([N+](=O)[O-])cc1 (configuration not stated) | 10% | 3.77 | – | – | –
10 | CCC(=O)NC(CO)C(O)c1ccc([N+](=O)[O-])cc1 (configuration not stated) | 39% | 4.88 | – | – | –
11 | O=C(NC(CO)C(O)c1ccc([N+](=O)[O-])cc1)C(Cl)(Cl)Cl (configuration not stated) | – | 0.65 | 0.75 | 250 µM | 3 µM
12 | O=C(CCl)NC(CO)C(O)c1ccc([N+](=O)[O-])cc1 (configuration not stated) | – | 2.86 | 1.71 | 500 µM | 27 µM
13 | CC(=O)NC(CO)C(O)c1ccc([N+](=O)[O-])cc1 (configuration not stated) | 34% | 4.76 | 0.48 | – | –
14 | O=C(NC(CO)C(O)c1ccc([N+](=O)[O-])cc1)C1CCC1 (configuration not stated) | 10% | 4.79 | – | – | –
15 | O=C(CO)NC(CO)C(O)c1ccc([N+](=O)[O-])cc1 (configuration not stated) | 10% | 3.83 | – | – | –
16 | O=C(NC(CO)C(O)c1ccc([N+](=O)[O-])cc1)C(Br)Br (configuration not stated) | – | – | 1.84 | 70 µM | 1 µM
17 | O=C(CF)NC(CO)C(O)c1ccc([N+](=O)[O-])cc1 (configuration not stated) | 27% | 2.66 | 1.16 | – | –
